The values that follow come from ChEMBL document CHEMBL4118076, “Azide-alkyne cycloaddition towards 1H-1,2,3-triazole-tethered gatifloxacin and isatin conjugates: Design, synthesis and in vitro anti-mycobacterial evaluation” (Eur J Med Chem, 2017).

Usually MIC90 stands for the lowest concentration that inhibits either 90% of growth or 90% of the strains tested, depending on the study. A high value points to weaker potency.

Common to all, as to format: functional
The subject of assay [1] is Mycobacterium tuberculosis. The assay is described as follows: Antimycobacterial activity against multidrug resistant Mycobacterium tuberculosis after 3 to 7 days by rapid direct susceptibility test. The method in brief:
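Two-fold DMSO dilutions, 0.0125 to 200 μg/mL for H37Rv and 0.062 to 128 μg/mL for the MDR strain (resistant to INH, RIF and ethambutol), mixed with suspension containing 4×10^-3 mg cells. Sealed plates incubated at 37 °C in a wet box. Growth was read visually under high magnification at 3 days and again 7 days later. MIC is the lowest concentration giving complete growth inhibition.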

Assay [2] relates to Mycobacterium tuberculosis. Kind of assay: Potency index, ratio of gatifloxacin MIC90 to compound MIC90 for multidrug resistant Mycobacterium tuberculosis.
In assay [3] the test system is Mycobacterium tuberculosis. The assay is described as follows: Potency index, ratio of rifampicin MIC90 to compound MIC90 for multidrug resistant Mycobacterium tuberculosis.
Assay [4] deals with Mycobacterium tuberculosis. Kind of assay: Potency index, ratio of isoniazid MIC90 to compound MIC90 for multidrug resistant Mycobacterium tuberculosis.
The nature of assay [5]: Resistance index, ratio of MIC90 for multidrug resistant Mycobacterium tuberculosis to MIC90 for Mycobacterium tuberculosis H37Rv.

Structures are written as SMILES. In brackets after ≈: the same amount, converted by molar mass.

Consider `COc1c(N2CCN(Cc3cn(CCN4C(=O)C(=O)c5ccccc54)nn3)C(C)C2)c(F)cc2c(=O)c(C(=O)O)cn(C3CC3)c12` (centres undefined), for which the MIC90 in assay [1] stood at 4 µg/mL (≈ 6.35 µM).
Consider `COc1c(N2CCN(Cc3cn(CCN4C(=O)/C(=N\O)c5ccccc54)nn3)C(C)C2)c(F)cc2c(=O)c(C(=O)O)cn(C3CC3)c12` (centres undefined), for which the MIC90 in assay [1] is 8 µg/mL (≈ 12.4 µM).
As for `CO/N=C1\C(=O)N(CCn2cc(CN3CCN(c4c(F)cc5c(=O)c(C(=O)O)cn(C6CC6)c5c4OC)CC3C)nn2)c2ccc(Cl)cc21` (centres undefined), the Ratio result in assay [2], in assay [3] and in assay [4] was “>=4 - 512” each time. For the same compound, the MIC90 in assay [1] stood at 0.25 µg/mL (≈ 0.361 µM).
Take `CO/N=C1\C(=O)N(CCn2cc(CN3CCN(c4c(F)cc5c(=O)c(C(=O)O)cn(C6CC6)c5c4OC)CC3C)nn2)c2ccc(C)cc21` (centres undefined): the Ratio in assay [5] was < 1. The compound also had an MIC90 in assay [1] of 0.5 µg/mL (≈ 0.743 µM).
In assay [1], `COc1c(N2CCNC(C)C2)c(F)cc2c(=O)c(C(=O)O)cn(C3CC3)c12` (centres undefined) [GATIFLOXACIN] showed an MIC90 of 1 µg/mL (≈ 2.66 µM).
In the case of `COc1c(N2CCN(Cc3cn(CCN4C(=O)C(=O)c5cc(Cl)ccc54)nn3)C(C)C2)c(F)cc2c(=O)c(C(=O)O)cn(C3CC3)c12` (centres undefined), in assay [1], the MIC90 was determined as 0.5 µg/mL (≈ 0.753 µM).
As for `CO[C@H]1/C=C/O[C@@]2(C)Oc3c(C)c(O)c4c(O)c(c(/C=N/N5CCN(C)CC5)c(O)c4c3C2=O)NC(=O)/C(C)=C\C=C\[C@H](C)[C@H](O)[C@@H](C)[C@@H](O)[C@@H](C)[C@H](OC(C)=O)[C@@H]1C` [RIFAMPIN], the MIC90 in assay [1] came to 32 µg/mL (≈ 38.9 µM).
Compound `COc1c(N2CCN(Cc3cn(CCN4C(=O)/C(=N\O)c5cc(F)ccc54)nn3)C(C)C2)c(F)cc2c(=O)c(C(=O)O)cn(C3CC3)c12` (centres undefined) showed an MIC90 in assay [1] of 1 µg/mL (≈ 1.51 µM).
Regarding `COc1c(N2CCN(Cc3cn(CCN4C(=O)/C(=N\O)c5cc(C)ccc54)nn3)C(C)C2)c(F)cc2c(=O)c(C(=O)O)cn(C3CC3)c12` (centres undefined), in assay [1], the MIC90 is 8 µg/mL (≈ 12.1 µM).
For the compound `COc1c(N2CCN(Cc3cn(CCN4C(=O)C(=O)c5cc(F)ccc54)nn3)C(C)C2)c(F)cc2c(=O)c(C(=O)O)cn(C3CC3)c12` (centres undefined), the Ratio in assay [5] is < 1. Moreover, in assay [1], the MIC90 worked out at 0.5 µg/mL (≈ 0.772 µM).
In the case of `NNC(=O)c1ccncc1` [ISONIAZID], the MIC90 in assay [1] was > 128 µg/mL.
As for `CO/N=C1\C(=O)N(CCn2cc(CN3CCN(c4c(F)cc5c(=O)c(C(=O)O)cn(C6CC6)c5c4OC)CC3C)nn2)c2ccc(F)cc21` (centres undefined), the Ratio entry in assay [2], in assay [3] and in assay [4] was “>=4 - 512” each time. In assay [1], this compound displayed an MIC90 of 0.25 µg/mL (≈ 0.369 µM).
As for `COc1c(N2CCN(Cc3cn(CCN4C(=O)/C(=N\O)c5cc(Cl)ccc54)nn3)C(C)C2)c(F)cc2c(=O)c(C(=O)O)cn(C3CC3)c12` (centres undefined), in assay [1], the MIC90 turned out to be 2 µg/mL (≈ 2.95 µM).
With `COc1c(N2CCN(Cc3cn(CCN4C(=O)C(=O)c5cc(C)ccc54)nn3)C(C)C2)c(F)cc2c(=O)c(C(=O)O)cn(C3CC3)c12` (centres undefined), the Ratio in assay [5] is < 1. Further, the MIC90 in assay [1] stood at 1 µg/mL (≈ 1.55 µM).
Compound `CO/N=C1\C(=O)N(CCn2cc(CN3CCN(c4c(F)cc5c(=O)c(C(=O)O)cn(C6CC6)c5c4OC)CC3C)nn2)c2ccccc21` (centres undefined) showed an MIC90 in assay [1] of 1 µg/mL (≈ 1.52 µM).
